Reference: ChEMBL document CHEMBL1127524, “Nitrobenzyl phosphorodiamidates as potential hypoxia-selective alkylating agents” (1994)

Experiments:
HT-29 [1] = assay: Cytotoxicity of compound was evaluated against HT-29 cells under hypoxic conditions.; assay type: functional, Homo sapiens
How it was run: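 HT-29 cells at 1-2 × 10^7 cells/mL deoxygenated 10 min at 37 °C in gas-tight syringe, injected into medium degassed 3 h with 97% N2/3% CO2; 4 h exposure under continuous N2/CO2 gassing, run alongside aerobic arm with same drug stock; 1% DMSO controls; 14-day colony formation (>50 cells); survival vs untreated; duplicates; IC90 from log-linear survival curve.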

HT-29 [2] = assay: Cytotoxicity of compound was evaluated against HT-29 cells under aerobic conditions.; assay type: functional, Homo sapiens
How it was run: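 Human colon carcinoma HT-29 cells (α-MEM, 10% FBS), exponential growth, suspended at 1-2 × 10^5 cells/mL in glass vials; 4 h drug exposure gassed with 97% air/3% CO2; drug from DMSO, controls 1% DMSO; washed, plated, 14-day clonogenic colonies (>50 cells) counted; survival vs untreated; duplicates; IC90 from log-linear portion of survival curve.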

Row | SMILES | LC90 (HT-29 [1]) | LC90 (HT-29 [2])
1 | O=[N+]([O-])c1ccc(COP(=O)(N(CCCl)CCCl)N(CCCl)CCCl)cc1 | 55 µM | 109 µM
2 | CCOC(=O)CC(OP(=O)(N(CCCl)CCCl)N(CCCl)CCCl)c1ccc([N+](=O)[O-])cc1 (stereo not given) | 13 µM | 106 µM
3 | CC(OP(=O)(N(CCCl)CCCl)N(CCCl)CCCl)c1ccc([N+](=O)[O-])cc1 (stereo not given) | 22 µM | >2000 µM
4 | CN(C)CCOC(=O)CC(OP(=O)(N(CCCl)CCCl)N(CCCl)CCCl)c1ccc([N+](=O)[O-])cc1 (stereo not given) | 34 µM | 55 µM
5 | CN(C)CCCOC(=O)CC(OP(=O)(N(CCCl)CCCl)N(CCCl)CCCl)c1ccc([N+](=O)[O-])cc1 (stereo not given) | 50 µM | 95 µM
